# Experimental data taken from ChEMBL document CHEMBL4152188, “Design, synthesis and biological evaluation of C(4) substituted monobactams as antibacterial agents against multidrug-resistant Gram-negative bacteria” (Eur J Med Chem, 2018).
# Legend:
# Type in all cases: functional
# Escherichia coli [1] = assay: Antibacterial activity against extended-spectrum beta-lactamase producing Escherichia coli isolate 212648 after 18 hrs by CLSI broth microdilution method; conditions: isolate 212648, 18 h
# Escherichia coli [2] = assay: Selectivity index, ratio of MIC for against extended-spectrum beta-lactamase producing Escherichia coli isolate 208687 to MIC for extended-spectrum beta-lactamase producing Escherichia coli isolate 208687 in presence of BPL
# Escherichia coli [3] = assay: Antibacterial activity against Escherichia coli isolate 210737 after 18 hrs by CLSI broth microdilution method; conditions: isolate 210737, 18 h
# Escherichia coli [4] = assay: Antibacterial activity against extended-spectrum beta-lactamase producing Escherichia coli isolate 208687 after 18 hrs by CLSI broth microdilution method; conditions: isolate 208687, 18 h
# Escherichia coli [5] = assay: Antibacterial activity against extended-spectrum beta-lactamase producing Escherichia coli isolate 208687 after 18 hrs in presence of BPL by CLSI broth microdilution method; conditions: isolate 208687, 18 h
# Outline: (§1)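 CLSI broth microdilution against clinical isolates (ESBL E. coli, KPC-2 MDR K. pneumoniae, IMP-4 MDR P. aeruginosa; five per species). Iron limitation: Mueller-Hinton broth supplemented with 16 mg/liter 2,2'-bipyridyl to complex iron and induce iron uptake systems. Read-out: MIC.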
# Escherichia coli [6] = assay: Antibacterial activity against Escherichia coli isolate 210737 after 18 hrs in presence of BPL by CLSI broth microdilution method; conditions: isolate 210737, 18 h; outline: as §1
# Escherichia coli [7] = assay: Selectivity index, ratio of MIC for against Escherichia coli isolate 210737 to MIC for Escherichia coli isolate 210737 in presence of BPL
# Escherichia coli [8] = assay: Antibacterial activity against extended-spectrum beta-lactamase producing Escherichia coli isolate 212648 after 18 hrs in presence of BPL by CLSI broth microdilution method; conditions: isolate 212648, 18 h; outline: as §1
# Escherichia coli [9] = assay: Selectivity index, ratio of MIC for against extended-spectrum beta-lactamase producing Escherichia coli isolate 212648 to MIC for extended-spectrum beta-lactamase producing Escherichia coli isolate 212648 in presence of BPL
# Escherichia coli [10] = assay: Antibacterial activity against extended-spectrum beta-lactamase producing Escherichia coli isolate 209285 after 18 hrs by CLSI broth microdilution method; conditions: isolate 209285, 18 h
# Escherichia coli [11] = assay: Antibacterial activity against extended-spectrum beta-lactamase producing Escherichia coli isolate 209285 after 18 hrs in presence of BPL by CLSI broth microdilution method; conditions: isolate 209285, 18 h; outline: as §1
# Escherichia coli [12] = assay: Selectivity index, ratio of MIC for against extended-spectrum beta-lactamase producing Escherichia coli isolate 209285 to MIC for extended-spectrum beta-lactamase producing Escherichia coli isolate 209285 in presence of BPL
# Escherichia coli [13] = assay: Antibacterial activity against extended-spectrum beta-lactamase producing Escherichia coli isolate 106342 after 18 hrs by CLSI broth microdilution method; conditions: isolate 106342, 18 h
# Escherichia coli [14] = assay: Antibacterial activity against extended-spectrum beta-lactamase producing Escherichia coli isolate 106342 after 18 hrs in presence of BPL by CLSI broth microdilution method; conditions: isolate 106342, 18 h; outline: as §1
# Escherichia coli [15] = assay: Selectivity index, ratio of MIC for against extended-spectrum beta-lactamase producing Escherichia coli isolate 106342 to MIC for extended-spectrum beta-lactamase producing Escherichia coli isolate 106342 in presence of BPL
# Klebsiella pneumoniae [16] = assay: Antibacterial activity against KPC-2 producing Klebsiella pneumoniae isolate 212423 after 18 hrs by CLSI broth microdilution method; conditions: isolate 212423, 18 h
# Klebsiella pneumoniae [17] = assay: Antibacterial activity against KPC-2 producing Klebsiella pneumoniae isolate 212423 after 18 hrs in presence of BPL by CLSI broth microdilution method; conditions: isolate 212423, 18 h; outline: as §1
# Klebsiella pneumoniae [18] = assay: Selectivity index, ratio of MIC for against KPC-2 producing Klebsiella pneumoniae isolate 212423 to MIC for against KPC-2 producing Klebsiella pneumoniae isolate 212423 in presence of BPL
# Klebsiella pneumoniae [19] = assay: Antibacterial activity against KPC-2 producing Klebsiella pneumoniae isolate 209632 after 18 hrs by CLSI broth microdilution method; conditions: isolate 209632, 18 h
# Klebsiella pneumoniae [20] = assay: Antibacterial activity against KPC-2 producing Klebsiella pneumoniae isolate 209632 after 18 hrs in presence of BPL by CLSI broth microdilution method; conditions: isolate 209632, 18 h; outline: as §1
# Klebsiella pneumoniae [21] = assay: Selectivity index, ratio of MIC for against KPC-2 producing Klebsiella pneumoniae isolate 209632 to MIC for against KPC-2 producing Klebsiella pneumoniae isolate 209632 in presence of BPL
# Klebsiella pneumoniae [22] = assay: Antibacterial activity against KPC-2 producing Klebsiella pneumoniae isolate 209735 after 18 hrs by CLSI broth microdilution method; conditions: isolate 209735, 18 h
# Klebsiella pneumoniae [23] = assay: Antibacterial activity against KPC-2 producing Klebsiella pneumoniae isolate 209735 after 18 hrs in presence of BPL by CLSI broth microdilution method; conditions: isolate 209735, 18 h; outline: as §1
# Klebsiella pneumoniae [24] = assay: Selectivity index, ratio of MIC for against KPC-2 producing Klebsiella pneumoniae isolate 209735 to MIC for against KPC-2 producing Klebsiella pneumoniae isolate 209735 in presence of BPL
# Klebsiella pneumoniae [25] = assay: Antibacterial activity against KPC-2 producing Klebsiella pneumoniae isolate 212232 after 18 hrs by CLSI broth microdilution method; conditions: isolate 212232, 18 h
# Klebsiella pneumoniae [26] = assay: Antibacterial activity against KPC-2 producing Klebsiella pneumoniae isolate 212232 after 18 hrs in presence of BPL by CLSI broth microdilution method; conditions: isolate 212232, 18 h; outline: as §1
# Klebsiella pneumoniae [27] = assay: Selectivity index, ratio of MIC for against KPC-2 producing Klebsiella pneumoniae isolate 212232 to MIC for against KPC-2 producing Klebsiella pneumoniae isolate 212232 in presence of BPL
# Klebsiella pneumoniae [28] = assay: Antibacterial activity against KPC-2 producing Klebsiella pneumoniae isolate 212229 after 18 hrs by CLSI broth microdilution method; conditions: isolate 212229, 18 h
# Klebsiella pneumoniae [29] = assay: Antibacterial activity against KPC-2 producing Klebsiella pneumoniae isolate 212229 after 18 hrs in presence of BPL by CLSI broth microdilution method; conditions: isolate 212229, 18 h; outline: as §1
# Klebsiella pneumoniae [30] = assay: Selectivity index, ratio of MIC for against KPC-2 producing Klebsiella pneumoniae isolate 212229 to MIC for against KPC-2 producing Klebsiella pneumoniae isolate 212229 in presence of BPL
# Pseudomonas aeruginosa [31] = assay: Antibacterial activity against IMP-4 producing Pseudomonas aeruginosa isolate 212886 after 18 hrs by CLSI broth microdilution method; conditions: isolate 212886, 18 h
# Pseudomonas aeruginosa [32] = assay: Antibacterial activity against IMP-4 producing Pseudomonas aeruginosa isolate 212886 after 18 hrs in presence of BPL by CLSI broth microdilution method; conditions: isolate 212886, 18 h; outline: as §1
# Pseudomonas aeruginosa [33] = assay: Antibacterial activity against IMP-4 producing Pseudomonas aeruginosa isolate 209471 after 18 hrs by CLSI broth microdilution method; conditions: isolate 209471, 18 h
# Pseudomonas aeruginosa [34] = assay: Antibacterial activity against IMP-4 producing Pseudomonas aeruginosa isolate 209471 after 18 hrs in presence of BPL by CLSI broth microdilution method; conditions: isolate 209471, 18 h; outline: as §1
# Pseudomonas aeruginosa [35] = assay: Selectivity index, ratio of MIC for against IMP-4 producing Pseudomonas aeruginosa isolate 209471 to MIC for against IMP-4 producing Pseudomonas aeruginosa isolate 209471 in presence of BPL
# Pseudomonas aeruginosa [36] = assay: Antibacterial activity against IMP-4 producing Pseudomonas aeruginosa isolate 208247 after 18 hrs by CLSI broth microdilution method; conditions: isolate 208247, 18 h
# Pseudomonas aeruginosa [37] = assay: Antibacterial activity against IMP-4 producing Pseudomonas aeruginosa isolate 208247 after 18 hrs in presence of BPL by CLSI broth microdilution method; conditions: isolate 208247, 18 h; outline: as §1
# Pseudomonas aeruginosa [38] = assay: Antibacterial activity against IMP-4 producing Pseudomonas aeruginosa isolate 209321 after 18 hrs by CLSI broth microdilution method; conditions: isolate 209321, 18 h
# Pseudomonas aeruginosa [39] = assay: Antibacterial activity against IMP-4 producing Pseudomonas aeruginosa isolate 209321 after 18 hrs in presence of BPL by CLSI broth microdilution method; conditions: isolate 209321, 18 h; outline: as §1
# Pseudomonas aeruginosa [40] = assay: Selectivity index, ratio of MIC for against IMP-4 producing Pseudomonas aeruginosa isolate 209321 to MIC for against IMP-4 producing Pseudomonas aeruginosa isolate 209321 in presence of BPL
# Pseudomonas aeruginosa [41] = assay: Antibacterial activity against IMP-4 producing Pseudomonas aeruginosa isolate 207272 after 18 hrs by CLSI broth microdilution method; conditions: isolate 207272, 18 h
# Pseudomonas aeruginosa [42] = assay: Antibacterial activity against IMP-4 producing Pseudomonas aeruginosa isolate 207272 after 18 hrs in presence of BPL by CLSI broth microdilution method; conditions: isolate 207272, 18 h; outline: as §1
# Pseudomonas aeruginosa [43] = assay: Selectivity index, ratio of MIC for against IMP-4 producing Pseudomonas aeruginosa isolate 207272 to MIC for against IMP-4 producing Pseudomonas aeruginosa isolate 207272 in presence of BPL
# Pseudomonas aeruginosa [44] = assay: Selectivity index, ratio of MIC for against IMP-4 producing Pseudomonas aeruginosa isolate 212886 to MIC for against IMP-4 producing Pseudomonas aeruginosa isolate 212886 in presence of BPL
# Pseudomonas aeruginosa [45] = assay: Selectivity index, ratio of MIC for against IMP-4 producing Pseudomonas aeruginosa isolate 208247 to MIC for against IMP-4 producing Pseudomonas aeruginosa isolate 208247 in presence of BPL
compound,measurement,setting,value
CC(C)C(O/N=C(\C(=O)N[C@@H]1C(=O)N(S(=O)(=O)O)[C@@H]1CN1CCNCC1)c1csc(N)n1)c1cc(=O)c(O)cn1O (some centres not stated),MIC,Escherichia coli [1],2 µg/mL
same,Selectivity Index,Escherichia coli [2],2
same,MIC,Escherichia coli [3],1 µg/mL
same,MIC,Escherichia coli [4],2 µg/mL
same,MIC,Escherichia coli [5],1 µg/mL
same,MIC,Escherichia coli [6],1 µg/mL
same,Selectivity Index,Escherichia coli [7],1
same,MIC,Escherichia coli [8],0.5 µg/mL
same,Selectivity Index,Escherichia coli [9],4
same,MIC,Escherichia coli [10],2 µg/mL
same,MIC,Escherichia coli [11],0.5 µg/mL
same,Selectivity Index,Escherichia coli [12],4
same,MIC,Escherichia coli [13],2 µg/mL
same,MIC,Escherichia coli [14],1 µg/mL
same,Selectivity Index,Escherichia coli [15],2
same,MIC,Klebsiella pneumoniae [16],4 µg/mL
same,MIC,Klebsiella pneumoniae [17],2 µg/mL
same,Selectivity Index,Klebsiella pneumoniae [18],2
same,MIC,Klebsiella pneumoniae [19],> 64 µg/mL
same,MIC,Klebsiella pneumoniae [20],> 64 µg/mL
same,Selectivity Index,Klebsiella pneumoniae [21],1 - 8
same,MIC,Klebsiella pneumoniae [22],> 64 µg/mL
same,MIC,Klebsiella pneumoniae [23],> 64 µg/mL
same,Selectivity Index,Klebsiella pneumoniae [24],1 - 8
same,MIC,Klebsiella pneumoniae [25],4 µg/mL
same,MIC,Klebsiella pneumoniae [26],0.5 µg/mL
same,Selectivity Index,Klebsiella pneumoniae [27],8
same,MIC,Klebsiella pneumoniae [28],2 µg/mL
same,MIC,Klebsiella pneumoniae [29],2 µg/mL
same,Selectivity Index,Klebsiella pneumoniae [30],1
same,MIC,Pseudomonas aeruginosa [31],> 64 µg/mL
same,MIC,Pseudomonas aeruginosa [32],> 64 µg/mL
same,MIC,Pseudomonas aeruginosa [33],64 µg/mL
same,MIC,Pseudomonas aeruginosa [34],64 µg/mL
same,Selectivity Index,Pseudomonas aeruginosa [35],1
same,MIC,Pseudomonas aeruginosa [36],> 64 µg/mL
same,MIC,Pseudomonas aeruginosa [37],> 64 µg/mL
same,MIC,Pseudomonas aeruginosa [38],32 µg/mL
same,MIC,Pseudomonas aeruginosa [39],32 µg/mL
same,Selectivity Index,Pseudomonas aeruginosa [40],1
same,MIC,Pseudomonas aeruginosa [41],64 µg/mL
same,MIC,Pseudomonas aeruginosa [42],64 µg/mL
same,Selectivity Index,Pseudomonas aeruginosa [43],1
CC(C)C(O/N=C(\C(=O)N[C@@H]1C(=O)N(S(=O)(=O)O)[C@@H]1CSc1nc(=O)c(O)nn1C)c1csc(N)n1)c1cc(=O)c(O)cn1O (some centres not stated),MIC,Escherichia coli [1],4 µg/mL
same,Selectivity Index,Escherichia coli [2],4
same,MIC,Escherichia coli [3],2 µg/mL
same,MIC,Escherichia coli [4],4 µg/mL
same,MIC,Escherichia coli [5],1 µg/mL
same,MIC,Escherichia coli [6],1 µg/mL
same,Selectivity Index,Escherichia coli [7],2
same,MIC,Escherichia coli [8],1 µg/mL
same,Selectivity Index,Escherichia coli [9],4
same,MIC,Escherichia coli [10],4 µg/mL
same,MIC,Escherichia coli [11],4 µg/mL
same,Selectivity Index,Escherichia coli [12],1
same,MIC,Escherichia coli [13],4 µg/mL
same,MIC,Escherichia coli [14],2 µg/mL
same,Selectivity Index,Escherichia coli [15],2
same,MIC,Klebsiella pneumoniae [16],4 µg/mL
same,MIC,Klebsiella pneumoniae [17],2 µg/mL
same,Selectivity Index,Klebsiella pneumoniae [18],2
same,MIC,Klebsiella pneumoniae [19],2 µg/mL
same,MIC,Klebsiella pneumoniae [20],1 µg/mL
same,Selectivity Index,Klebsiella pneumoniae [21],2
same,MIC,Klebsiella pneumoniae [22],4 µg/mL
same,MIC,Klebsiella pneumoniae [23],2 µg/mL
same,Selectivity Index,Klebsiella pneumoniae [24],2
same,MIC,Klebsiella pneumoniae [25],2 µg/mL
same,MIC,Klebsiella pneumoniae [26],0.25 µg/mL
same,Selectivity Index,Klebsiella pneumoniae [27],8
same,MIC,Klebsiella pneumoniae [28],4 µg/mL
same,MIC,Klebsiella pneumoniae [29],1 µg/mL
same,Selectivity Index,Klebsiella pneumoniae [30],4
same,MIC,Pseudomonas aeruginosa [31],> 64 µg/mL
same,MIC,Pseudomonas aeruginosa [32],32 µg/mL
same,Selectivity Index,Pseudomonas aeruginosa [44],>2
same,MIC,Pseudomonas aeruginosa [33],64 µg/mL
same,MIC,Pseudomonas aeruginosa [34],64 µg/mL
same,Selectivity Index,Pseudomonas aeruginosa [35],1
same,MIC,Pseudomonas aeruginosa [36],64 µg/mL
same,MIC,Pseudomonas aeruginosa [37],64 µg/mL
same,Selectivity Index,Pseudomonas aeruginosa [45],1
same,MIC,Pseudomonas aeruginosa [38],> 64 µg/mL
same,MIC,Pseudomonas aeruginosa [39],> 64 µg/mL
same,MIC,Pseudomonas aeruginosa [41],64 µg/mL
same,MIC,Pseudomonas aeruginosa [42],64 µg/mL
same,Selectivity Index,Pseudomonas aeruginosa [43],1
